This passage reports Activity, ED50 and ED results from ChEMBL document CHEMBL3272264, “(+)- and (-)-3-Methoxycyproheptadine. A comparative evaluation of the antiserotonin, antihistaminic, anticholinergic, and orexigenic properties with cyproheptadine” (1977).

Holding throughout (format): functional
Test [1] has as its system Felis catus. Nature of the test: Orexigenic activity in cat assessed as food consumption at 0.0312 mg/kg, po (reference value: 126 +/- 26 to 155 +/- 33 g).
In test [2] the test system is Felis catus. Nature of the test: Orexigenic activity in cat assessed as food consumption at 0.25 mg/kg, po (reference value: 118 +/- 52 to 143 +/- 37 g).
Test [3] has as its system Felis catus. Nature of the test: Orexigenic activity in cat assessed as food consumption at 0. 0312 mg/kg, po (reference value: 107 +/- 29 to 146 +/- 24 g).
The subject of test [4] is Felis catus. As to the kind of experiment: Orexigenic activity in cat assessed as food consumption at 0. 25 mg/kg, po (reference value: 119 +/- 39 to 155 +/- 34 g).
Test [5] has as its system Felis catus. As to the kind of experiment: Orexigenic activity in cat assessed as food consumption at 0. 0312 mg/kg, po (reference value: 126 +/- 34 to 150 +/- 52 g).
For test [6], the system named is Felis catus. Nature of the test: Orexigenic activity in cat assessed as food consumption at 0. 25 mg/kg, po (reference value: 114 +/- 25 to 147 +/- 42 g).
In another test the test system is Rattus norvegicus. Nature of the test: Antiserotonin activity against po dosed Sprague-Dawley rat assessed as inhibition of serotonin-induced edema of right hind paw compound administered 1 hr prior to serotonin challenge. In short, it runs like this: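 Male rats, 140-210 g, dosed orally 1 h before 5 µg serotonin (base) into the right hind paw; saline (0.05 mL) into the left paw. Feet removed and weighed 30 min later; percent inhibition of serotonin weight gain versus saline paw. Doses 0.156-80 mg/kg, 4-16 rats per dose. ED50 from log-dose regression.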

For another test, the system named is Cavia porcellus. As to the kind of experiment: Antihistaminic activity against ip dosed Duncan-Harley guinea pig assessed as inhibition of histamine aerosol-induced bronchoconstriction compound administered 30 mins prior to histamine challenge. In a few lines:
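Guinea pigs of either sex, 200-300 g. Compound given ip as a suspension in 1% methylcellulose. 30 min later, 3-min exposure to histamine aerosol (0.5% base) in individual chambers, then 10 min observation. Dose range 0.031-6.25 mg/kg, 3-4 levels, 5-10 animals per level. ED50 is the dose protecting 50% from bronchoconstriction death, from log-dose regression.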

The next test deals with Mus musculus. Nature of the test: Anticholinergic activity in po dosed CF-1 mouse assessed as dose required to increase pupil diameter to 1.5 micrometer after 1 hr. In short, it runs like this: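 Female CF-1 mice dosed orally, five dose levels, ten mice per dose. Pupil diameter measured with an ocular micrometer 1 h after dosing. ED1.5 is the dose raising pupil diameter to 1.5 micrometer units, derived by regression of response on log dose (Finney).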

The subject of test [7] is Felis catus. Nature of the test: Orexigenic activity in cat assessed as food consumption at 0. 25 mg/kg, po (reference value: 179 +/- 31 g).

As to `COc1ccc2c(c1)C(=C1CCN(C)CC1)c1ccccc1C=C2`, the Activity with Felis catus [1] stood at 110 g; in the test on Felis catus [2], 143 g; in the test on Felis catus [3], 115 g; in the test with Felis catus [4], 140 g; in the test on Felis catus [5], 131 g; in the test with Felis catus [6], 134 g.

For `CN1CCC(=C2c3ccccc3C=Cc3ccccc32)CC1` [CYPROHEPTADINE], the ED50 in the test on Rattus norvegicus came out at 0.24 mg/kg; in the test with Cavia porcellus it was 0.077 mg/kg. Besides, in the test with Mus musculus, the ED amounted to 6 mg/kg. In addition, the Activity in the test with Felis catus [7] stood at 220 g.
